B1: tRNA (parent)
chain: GUUCCGUUGGCGUAAUGGUAACGCGUCUCCCUCCUAAGGAGAAGACUGCGGGUUCGAGUCCCGUACGGAACG

Variants at the floor of the assay were thinned out.

In this series the parent is B1. As to the kind of experiment: yeast fitness relative to wild type (ratio to wild type); higher = fitter; tRNA-Arg(CCU), competitive growth, 37 C, YPD. The method in brief:
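Amplicons of the tRNA-Arg(CCU) gene were sequenced, 100-nucleotide paired-end, from the start population and from each end population of a pooled yeast competition. The competition, in six parallel replicates, lasted 24 hours in YPD at 37°C. Fitness relative to wild type was calculated from changes in genotype frequencies. Genotypes had to have ≥ 100 starting reads, and estimates < 0.5 were set to 0.5.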
GAUCCGUUGGCGUAAUGGUAACGCGUCUCCCUCCUAAGGACAAGACUGCGGGUUCGAGUCCCGUACGGAACG [U2A G41C]: the yeast fitness was determined as 0.757. As for GUUCCGUUGGCGUAAUGGCAAGGAGUCUCCCUCCUAAGCAGAAGCCUGCGGGUUCGAGUCCCGUACGGAACG [U19C C22G C24A G39C A45C], the yeast fitness was determined as 0.916. GUUCCGUUGGCGUAAUGGUAACGCAUCUCCCUCGUAAGGAGAAGACUGCGGGUUCGAGUCCCGUACGGAACG [G25A C34G]: the yeast fitness was 0.726. To GUUCCGUUGGCGUAAUGGUAACGCGUCUCGCCCCUAAGGAGAAGACUGCCGGUUCGAGUCCCGUACGGAACG [C30G U32C G50C] belongs not above 0.5.

In the case of GUUCGGUUGAGGUAAGGGUAACGCGUCUCCCUGCUAAGGAGAAGACAGCGGGUUCGAGUACCGUACGGAACG [C5G G10A C11G U16G C33G U47A C60A], the yeast fitness is not above 0.5.

As for GUUCCGUUGGCGUAAUGGUAACGCAUCUCCCUCCUAAGGAGAAGACUGCGGGUUCGAGUACCGUACGGAACG [G25A C60A], the yeast fitness came out at 0.66. Turning to GUUCCGUUGGCGUAAUGGUAACGCGUGUCCCUGCUAAGGAGAAGACUGCGCGUUCGAGUUUCGUACGGAACG [C27G C33G G51C C60U C61U], the yeast fitness is not above 0.5. For the variant GUUCCGUUGGCGUGAUGGUAACGCAUCUCACUCCUAAGGAGAAGACUGCGGCUUCGAGUCCCGUACGGAACG [A14G G25A C30A G52C], the yeast fitness was 0.548. Turning to GUUCCGUUGGUGUAAUGGUAACGCGUCUCCUUCCUAAGGAGGAGACUGCGGGUUCGAGUCCUGUACGGCACG [C11U C31U A42G C62U A69C], the yeast fitness was not above 0.5.

On to GUUCCGUUGGCGUAAUGGUAACGCGUCUCCCUCCUAAGGAGAAGAGUACGGGUUCGACUCCCGUACGGAACG [C46G G48A G58C], for which the yeast fitness came to 1.15. As for GUUCCGAUGGCGUAAUAGUAACGCGUCUCCCCCCUAAGGAGAAGACUGCGGGUUCGAGUCCCGUACGGAACG [U7A G17A U32C], the yeast fitness was not above 0.5. Consider GUUCCGUUGGGGUAAUGGUAACGCGUCUCCCCCCUAAGGAGAAGACUGCGGGUUCGAGUGCCGUACGGAACG [C11G U32C C60G], for which the yeast fitness was not above 0.5.

For GUUCCGUUGGCGAAAUGGUAACGCGUCUCCCUACUUAGGAGAAGACUGCGGGUUCGAGUCCCGUACGCAACG [U13A C33A A36U G68C], the yeast fitness is not above 0.5.

Regarding GUUCCGUUGGCGUUAUGGUACCGCGUCUCCCUCCUCAGGAGAAGACUGAGGGUUCGAGUCCCGUAGGGAACG [A14U A21C A36C C49A C66G], the yeast fitness was not above 0.5. On to GUACCGUUGGCGUAAUGGUAACGCGUCUCCCUCCUAAGGUGAAGACUGCGGGUUCGAGUCCCGUACGGAGCG [U3A A40U A70G], for which the yeast fitness came out at 0.597.

For GUUCCGUUGGCGUAAUGGUAACGCGUCUCCCCCCUAUGGAGAAGACUGCGGGUUCCUGUCCCGUACGGAACG [U32C A37U G56C A57U], the yeast fitness was not above 0.5.

Consider GUUCCGUUGGCGGAAUGGUAACGCGUCUCCCUCCUAAGCAGAAGAUUGCGGGUUCGAGUCCCGUACGGAACG [U13G G39C C46U], for which the yeast fitness came to 0.535. Consider GUUCGGUUGGCGUAAUGGUAACGCGUCUCACUCCUGAGGAGAAGACUGCGGGUUCGAGUCCCGCACGGAACG [C5G C30A A36G U64C], for which the yeast fitness was not above 0.5. As for GUACCGUUGGCGUAAUGGUAACGCGUCUGCCUCCUAAGGAGAAGACUGCGGGUUCGAGUGCCGUACGGAACG [U3A C29G C60G], the yeast fitness is not above 0.5.

Consider GUUCCGUUGGCGUAAUGGUAACGCGUCUCCCUCCUAAGGAGAAGACUGCGGGAUCGAGUCCCGUACUAAACG [U53A G67U G68A], for which the yeast fitness is not above 0.5. As to GUUCCGUUGGCGUAAUGGUAACGCGUCUCCCCCCUAAGGACAAGACUGCGGGUUCGAUUCCCGUACGGAACG [U32C G41C G58U], the yeast fitness is 0.533.

With GUUCCGUUGGCGCAAUGGUAAUGCGUCUCCCUCCUAAGCAGAAGACUGCGGGUUCGAGUCCCGUACGGAACG [U13C C22U G39C], the yeast fitness came out at 0.512. On to GUUCCGUUGGCGUAAUGGAAACGCGUCUCCCUUCUAAGGAGAAGACUGCGGGUUCGAGUCCCGUACGGAACG [U19A C33U], for which the yeast fitness was determined as 0.777. Consider GUUCCGUUGGCGUAAUGGUAACGUGUCUCCCCCCUAAGGAGAAGACUGCGGGUUCGAGUCCCGUACGGAACG [C24U U32C], for which the yeast fitness was 0.991.

Turning to GUUCCGUUGGCGUAAUGGUAACGCGUCCCCCUCGUAAGGGGAGGAGUGCGGAUUUGAGUCCCGUAUGGAACG [U28C C34G A40G A43G C46G G52A C55U C66U], the yeast fitness turned out to be 0.547. As to GUUCCGUUGGCGUAAUGGUAAUGCGUCUCCCUCCUAAGGAGAAGACUGCGGGUUCGAGUUACCUUCGGAACG [C22U C60U C61A G63C A65U], the yeast fitness was not above 0.5. Regarding GUUCCGUUGGCGUAAUGGUAACGCGUCUCCCUCCGAAGGAGAUGACUGCGGGUUCGAGUCCCGUACGGAACG [U35G A43U], the yeast fitness came out at 0.707.

Consider GUUCCGUUGGCGUAAUGGUAAGGCGUCUCCCUCCUAAGGAGAAGACUGCGGGUUCGAGUCCCGUACGGCACG [C22G A69C], for which the yeast fitness was determined as 0.82.

For GUUCCGUUGGCGUAAUGGUAAGGCGUCUCCCUCCUAAGGACAAGACUGCGGAUUCGAGUCCCGUACGGAACG [C22G G41C G52A], the yeast fitness was not above 0.5. In the case of GUUCCGUUCGCGUAAUGGUAACGCGUCUCCCUCCUAAGGAGAAGACUGCGGGUUCGAGUCCCGUACAGAACG [G9C G67A], the yeast fitness is 0.58. For the variant GUUCCGUUGGCGUGAUGGUAACGUGUCUCCCUCCUAAGGAGAAGACUGCGGGUUCGAGUCCCGUACCGAACG [A14G C24U G67C], the yeast fitness was found to be 0.54. To GUUCGGUUGGCGUGAUGGUAACGCGUGUCCCUCCUAAGGAGAAGACUGCGGGUUCGAGUCCCGUACGGAACG [C5G A14G C27G] belongs not above 0.5; to GUUCCGUUGGCGUAAUAGUAACGCGUCUUCCUCCGACCGAGAAGACUGGGGGUUCGAGUCCCGUACGGAACG [G17A C29U U35G A37C G38C C49G], 0.545; to GUUCCGUUGGCGUAACGGUAACGCGUCUGCCUCCUAAGGAGAAGACUGUGGGUUCGAGUGCCGUACGGAACG [U16C C29G C49U C60G], not above 0.5. Take GUUCCGUUGGCGUAAUGGUAACGCGUCUCCGUCCUAAGGAGACGACUGCGGGUUCGAGUCCCGUACGGAUCG [C31G A43C A70U]: the yeast fitness was determined as 0.637. GUUCCGUUGGCGUCAUGGAAACGCGUCUCCCUCCUAAGGAGAAGUCUGCGGGUUCGAGUCCCGUACGGAACG [A14C U19A A45U]: the yeast fitness was not above 0.5.

Take GUUCCGUUGGCGUAAUGGAAACGGGUCUCCCUGGUAAGGAGAAGACUGCGAGUUCGAGUCCCGUACGGAACG [U19A C24G C33G C34G G51A]: the yeast fitness is 0.531. On to GUUCCGUUGGCGUUAUGAUAACGCGUCUCCCUCCAAAGGAGAAGACUGCGGGUUCGCGUCCUGUACGGAACG [A14U G18A U35A A57C C62U], for which the yeast fitness is not above 0.5.
